The test deals with T1, homomeric (CNGA1) rod CNG channel (Bos taurus, UniProt Q00194).
T1 sequence (Q00194 1-690): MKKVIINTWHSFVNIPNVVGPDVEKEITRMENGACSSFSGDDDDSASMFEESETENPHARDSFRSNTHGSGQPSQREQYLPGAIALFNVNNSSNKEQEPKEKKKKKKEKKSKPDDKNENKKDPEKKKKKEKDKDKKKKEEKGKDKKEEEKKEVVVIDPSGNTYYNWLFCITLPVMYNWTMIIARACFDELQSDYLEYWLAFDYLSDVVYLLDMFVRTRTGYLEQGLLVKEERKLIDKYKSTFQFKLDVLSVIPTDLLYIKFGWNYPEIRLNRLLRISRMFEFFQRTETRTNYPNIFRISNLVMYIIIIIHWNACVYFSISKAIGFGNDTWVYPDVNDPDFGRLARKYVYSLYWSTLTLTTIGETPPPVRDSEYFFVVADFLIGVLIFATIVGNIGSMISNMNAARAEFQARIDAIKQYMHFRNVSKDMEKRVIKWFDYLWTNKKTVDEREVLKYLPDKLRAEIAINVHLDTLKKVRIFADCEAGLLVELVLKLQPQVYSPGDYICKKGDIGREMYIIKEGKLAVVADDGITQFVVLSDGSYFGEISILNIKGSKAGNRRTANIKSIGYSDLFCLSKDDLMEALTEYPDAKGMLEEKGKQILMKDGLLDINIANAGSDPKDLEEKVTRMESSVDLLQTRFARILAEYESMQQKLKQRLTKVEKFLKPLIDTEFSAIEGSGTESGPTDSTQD
It counts as biochemical, bovine. To be noted: saturating (2 mM) cGMP; for Inhibitory potency: result in words. The method in brief:
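CNGA1 cRNA was injected into Xenopus oocytes (16°C, 3–12 d). Inside-out patches at room temperature were held in low-divalent Na solution (pH 7.2), with 2 mM cGMP intracellular and niflumic acid extracellular. Retinoid from ethanol stocks was mixed into the bath under dim light after phosphatase-driven affinity shifts finished. Current at +100 mV was taken at ~1 h steady state, leak-subtracted, normalized to pre-drug current, and Hill-fitted.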

Entries after “also recorded” stand apart in the source; their conditions may differ.

As to `CC1=C(/C=C/C(C)=C/C=C/C(C)=C/C(=O)O)C(C)(C)CCC1` [RA, all-trans-retinoic acid], the Inhibitory potency entry is recorded as “No inhibition”. Also, the “Inhibition of current at 400 nM retinoid” value (400 nM, after 1 h, representative patch) was “did not inhibit; also recorded: no inhibition”.

As for `CC(=O)/C=C/C1=C(C)CCCC1(C)C` [β-ionone], the Inhibitory potency result is “No inhibition”. The “Inhibition of current at 10 μM retinoid” value (10 μM, after 1 h) is “unable to inhibit; also recorded: no change in current”.

The record behind these values is article PMC2266610 (The Journal of General Physiology, 2005).
